In ChEMBL document CHEMBL1128718, “2-Substituted penems with amino acid-related side chains: synthesis and antibacterial activity of a new series of beta-lactam antibiotics” (1995):
In brackets after ≈: the same amount, converted by molar mass.

Legend:
Assay type in all cases: functional
[1] = tested on: Staphylococcus epidermidis; experiment: In Vitro Anti Bacterial Activity (MIC90) against 90% of tested clinical Isolates of Staphylococcus epidermidis (13)
In short: (§1)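 Over 500 clinical isolates tested in total; the line gives the isolate count. MIC90 for aerobes by dilution in Mueller Hinton 2 medium, inoculum 10⁴ cells/mL, incubated 24 h at 37 °C.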

[2] = tested on: Clostridium perfringens; experiment: In Vitro Anti Bacterial Activity (MIC90) against 90% of tested clinical Isolates of Clostridium perfringens(27)
In short: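 MIC90 over clinical isolates of this anaerobic species, taken from the MIC distribution. Anaerobes were tested on Wilkins-Chalgren agar with an inoculum of 10⁵ cells/mL and incubated 24–48 h at 37 °C.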

[3] = tested on: Streptococcus agalactiae; experiment: In Vitro Anti Bacterial Activity (MIC90) against 90% of tested clinical Isolates of Streptococcus agalactiaeB(21)
[4] = tested on: Staphylococcus aureus; experiment: In vitro antibacterial activity against Sa(II) Staphylococcus aureus ATCC 25923
In short: (§2)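 Panel of standard ATCC strains plus modified strains: methicillin-resistant, hyperpermeable, β-lactamase-producing (TEM1, TEM2, SHV) and β-lactamase-lacking. MIC determined in Mueller Hinton 2 medium, inoculum 10⁴ cells/mL, incubated 24 h at 37 °C.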

[5] = tested on: Yersinia sp.; experiment: In Vitro Anti Bacterial Activity (MIC90) against 90% of tested clinical Isolates of Yersinia species(20); details: Yersinia sp. (in: enterobacteria)
[6] = tested on: Stenotrophomonas maltophilia; experiment: In Vitro Anti Bacterial Activity (MIC90) against 90% of tested clinical Isolates of Xanthomonas maltophilia(9); in short: as §1
[7] = tested on: Aeromonas; experiment: In Vitro Anti Bacterial Activity (MIC90) against 90% of tested clinical Isolates of Aeromonas species(21); in short: as §1
[8] = tested on: Streptococcus pneumoniae; experiment: In Vitro Anti Bacterial Activity (MIC90) against 90% of tested clinical Isolates of Streptococcus pneumoniae (23)
[9] = tested on: Escherichia coli; experiment: In Vitro antibacterial activity against (Ec SHV) Escherichia coli […] strain; in short: as §2
[10] = tested on: Pseudomonas aeruginosa; experiment: In Vitro antibacterial activity against (Pa) Pseudomonas aeruginosa ATCC 27853; in short: as §2
[11] = tested on: Haemophilus influenzae; experiment: In Vitro Anti Bacterial Activity (MIC90) against 90% of tested clinical Isolates of Haemophilus Influenzae(21)
In short: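 Clinical isolates. MIC90 in Haemophilus Test Medium Base plus Haemophilus Test Medium Supplement, inoculum 10⁴ cells/mL, incubated 24–48 h at 37 °C.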

[12] = tested on: Staphylococcus aureus; experiment: In vitro antibacterial activity against Sa(I) Staphylococcus aureus ATCC 29213
In short: (§3)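 MIC was determined in Mueller Hinton 2 medium with an inoculum of 10⁴ cells/mL and incubation for 24 h at 37 °C. Strains: Sa(I) is S. aureus ATCC 29213; Sa MR(I) is a heterogeneous methicillin-resistant S. aureus; Sa MR(II) is a homogeneous methicillin-resistant S. aureus.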

[13] = tested on: Streptococcus pyogenes; experiment: In Vitro Anti Bacterial Activity (MIC90) against 90% of tested clinical Isolates of Streptococcus pyogenes(31)
[14] = tested on: Staphylococcus aureus; experiment: In vitro antibacterial activity against Sa MR(I) heterogeneous methicillin resistant Staphylococcus aureus; in short: as §3
[15] = tested on: Pseudomonas aeruginosa; experiment: In Vitro antibacterial activity against (Pa G242) hyperpermeable Pseudomonas aeruginosa strain; in short: as §2
[16] = tested on: Enterococcus faecalis; experiment: In Vitro antibacterial activity against (Ef) Enterococcus faecalis ATCC 29212; in short: as §2
[17] = tested on: Citrobacter freundii; experiment: In Vitro Anti Bacterial Activity (MIC90) against 90% of tested clinical Isolates of Citrobacter freundii(20); in short: as §1
[18] = tested on: Klebsiella pneumoniae; experiment: In Vitro Anti Bacterial Activity (MIC90) against 90% of tested clinical Isolates of Klebsiella pneumoniae(20); in short: as §1
[19] = tested on: Escherichia coli; experiment: In Vitro antibacterial activity against (Ec) Escherichia coli ATCC 25922; in short: as §2
[20] = tested on: Bacteroides fragilis; experiment: In Vitro Anti Bacterial Activity (MIC90) against 90% of tested clinical Isolates of Bacteroides fragilis(15)
In short: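 Anaerobic clinical isolates. MIC90 by dilution in Wilkins-Chalgren agar, inoculum 10⁵ cells/mL, incubated 24–48 h at 37 °C.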

[21] = tested on: Enterococcus faecium; experiment: In Vitro Anti Bacterial Activity (MIC90) against 90% of tested clinical Isolates of Enterococcus faecium(47); in short: as §1
[22] = tested on: Escherichia coli; experiment: In Vitro antibacterial activity against (Ec TEM2) Escherichia coli […] strain; in short: as §2
[23] = tested on: Escherichia coli; experiment: In Vitro antibacterial activity against (Ec TEM1) Escherichia coli […] strain; in short: as §2
[24] = tested on: Moraxella catarrhalis; experiment: In Vitro Anti Bacterial Activity (MIC90) against 90% of tested clinical Isolates of Branhamella catarrhalis(27)
[25] = tested on: Pseudomonas aeruginosa; experiment: In Vitro Anti Bacterial Activity (MIC90) against 90% of tested clinical Isolates of Pseudomonas aeruginosa(11); in short: as §1
[26] = tested on: Listeria monocytogenes; experiment: In Vitro Anti Bacterial Activity (MIC 90) against 90% of tested clinical Isolates of Listeria monocytogenes (20); in short: as §1
[27] = tested on: Pseudomonas aeruginosa; experiment: In Vitro antibacterial activity against (Pa) hyperpermeable Pseudomonas aeruginosa […] strain; in short: as §2
[28] = tested on: Escherichia coli; experiment: In Vitro antibacterial activity against (Ec L) Escherichia coli […] strain; in short: as §2
[29] = tested on: Staphylococcus aureus; experiment: In Vitro Anti Bacterial Activity (MIC90) against 90% of tested clinical Isolates of Staphylococcus aureus MV (20)
[30] = tested on: Staphylococcus aureus; experiment: In Vitro Anti Bacterial Activity (MIC90) against 90% of tested clinical Isolates of Staphylococcus aureus MS (6); in short: as §1
[31] = tested on: Escherichia coli; experiment: In Vitro antibacterial activity against (Ec DC2) hyperpermeable Escherichia coli strain; in short: as §2
[32] = tested on: Enterococcus faecalis; experiment: In Vitro Anti Bacterial Activity (MIC90) against 90% of tested clinical Isolates of Enterococcus faecalis(47); in short: as §1
[33] = tested on: Escherichia coli; experiment: In Vitro Anti Bacterial Activity (MIC90) against 90% of tested clinical Isolates of Escherichia coli; in short: as §1
[34] = tested on: Acinetobacter calcoaceticus subsp. anitratus; experiment: In Vitro Anti Bacterial Activity (MIC90) against 90% of tested clinical Isolates of Acinetobacter anitratus(20); in short: as §1
[35] = tested on: Klebsiella aerogenes; experiment: In Vitro Anti Bacterial Activity (MIC90) against 90% of tested clinical Isolates of Enterobacter aerogenes(19); in short: as §1
[36] = tested on: Staphylococcus aureus; experiment: In vitro antibacterial activity against Sa MR(II) homogeneous methicillin resistant Staphylococcus aureus; in short: as §3

C[C@@H](O)[C@H]1C(=O)N2C(C(=O)O)=C(CN(C)[C@@H](C)C(N)=O)S[C@H]12
MIC90 [1]: 0.25 mg/L (≈ 0.759 µM)
MIC90 [2]: 0.5 mg/L (≈ 1.52 µM)
MIC90 [3]: 0.06 mg/L (≈ 0.182 µM)
MIC [4]: 0.06 mg/L (≈ 0.182 µM)
MIC90 [5]: 0.5 mg/L (≈ 1.52 µM)
MIC90 [6]: > 64 mg/L
MIC90 [7]: 2 mg/L (≈ 6.07 µM)
MIC90 [8]: 0.06 mg/L (≈ 0.182 µM)
MIC [9]: 0.5 mg/L (≈ 1.52 µM)
MIC [10]: > 64 mg/L
MIC90 [11]: 4 mg/L (≈ 12.1 µM)
MIC [12]: 0.015 mg/L (≈ 0.0455 µM)
MIC90 [13]: 0.06 mg/L (≈ 0.182 µM)
MIC [14]: 0.12 mg/L (≈ 0.364 µM)
MIC [15]: 0.25 mg/L (≈ 0.759 µM)
MIC [16]: 4 mg/L (≈ 12.1 µM)
MIC90 [17]: 1 mg/L (≈ 3.04 µM)
MIC90 [18]: 1 mg/L (≈ 3.04 µM)
MIC [19]: 0.25 mg/L (≈ 0.759 µM)
MIC90 [20]: 8 mg/L (≈ 24.3 µM)
MIC90 [21]: > 64 mg/L
MIC [22]: 1 mg/L (≈ 3.04 µM)
MIC [23]: 0.25 mg/L (≈ 0.759 µM)
MIC90 [24]: 0.5 mg/L (≈ 1.52 µM)
MIC90 [25]: > 64 mg/L
MIC90 [26]: 0.5 mg/L (≈ 1.52 µM)
MIC [27]: 1 mg/L (≈ 3.04 µM)
MIC [28]: 0.25 mg/L (≈ 0.759 µM)
MIC90 [29]: 8 mg/L (≈ 24.3 µM)
MIC90 [30]: 0.12 mg/L (≈ 0.364 µM)
MIC [31]: 1 mg/L (≈ 3.04 µM)
MIC90 [32]: 8 mg/L (≈ 24.3 µM)
MIC90 [33]: 0.25 mg/L (≈ 0.759 µM)
MIC90 [34]: 32 mg/L (≈ 97.2 µM)
MIC90 [35]: 32 mg/L (≈ 97.2 µM)
MIC [36]: 2 mg/L (≈ 6.07 µM)
